# Tests used:
# [1] = system: PDE4 and PDE7 relative to PDE2A and PDE11A; test: Selectivity from in vitro PDE assays; assay type: biochemical
# CLL cells = test: CLL apoptosis assay; assay type: cell-based, human; settings: 20μM, 48 h, median and standard deviation of three assays
# Summary of the method: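 PBMC from heparinized blood of CLL patients, isolated on Histopaque 1077 and washed. Plated at 1 million cells/well in RPMI 1640 with 10% FBS, 20 mM L-glutamine and penicillin/streptomycin. Exposed to 20μM test compound or vehicle for 48 h at 37°C, 5% CO2. Harvested, stained 10 min at 37°C with Hoechst 33342 (0.25 μg/mL final), then analysed by flow cytometry.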
# rat PDE2A = rat PDE2A (Rattus norvegicus, UniProt Q01062); test: In vitro PDE assay; assay type: biochemical
# Summary of the method: (§1)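 Recombinant PDE (human PDE1C, PDE3B, PDE5A1, PDE8A, PDE9A2, PDE10A1, PDE11A4; rat PDE2A) incubated with radiolabelled cyclic nucleotide substrate. Stopped in linear phase with 0.2 M ZnSO4, hydrolysis ≤~50%. 5′-nucleotide precipitated with 0.25 N Ba(OH)2 and spun down for 15 min. Supernatant radioactivity measured by scintillation counting.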
# human PDE7A = human PDE7A (Homo sapiens, UniProt Q13946); test: In vitro PDE assay; assay type: biochemical
# Sequence of human PDE7A (Q13946 whole entry): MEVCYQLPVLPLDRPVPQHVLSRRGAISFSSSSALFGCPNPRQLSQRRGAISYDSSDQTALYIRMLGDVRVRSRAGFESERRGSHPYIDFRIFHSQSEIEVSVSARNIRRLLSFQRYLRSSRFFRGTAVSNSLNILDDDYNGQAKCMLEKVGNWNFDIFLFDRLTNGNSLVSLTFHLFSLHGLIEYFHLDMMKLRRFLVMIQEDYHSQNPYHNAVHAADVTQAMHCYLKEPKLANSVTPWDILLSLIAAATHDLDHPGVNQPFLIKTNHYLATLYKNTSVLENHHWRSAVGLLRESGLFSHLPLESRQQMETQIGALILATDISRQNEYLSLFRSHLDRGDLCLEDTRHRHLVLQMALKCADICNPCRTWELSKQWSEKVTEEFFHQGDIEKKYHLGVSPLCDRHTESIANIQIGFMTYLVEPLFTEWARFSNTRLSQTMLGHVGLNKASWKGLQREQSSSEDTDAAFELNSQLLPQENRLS
# Summary of the method: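 Human PDE7 enzymes (PDE7A recombinant) assayed with 10nM cAMP substrate. Stopped during linear phase with 0.2 M ZnSO4, conversion kept near 50%. Product 5′-AMP removed by 0.25 N Ba(OH)2 precipitation and 15 min centrifugation. Remaining supernatant radioactivity read in scintillation fluid.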
# PDE7B [2] = target: PDE7B (Homo sapiens, UniProt Q9NP56); test: In vitro PDE assay; assay type: biochemical
# [3] = target: mutant PDE4B2^T407A catalytic domain (Homo sapiens, UniProt Q07343, T579A); test: In vitro enzyme assay, catalytic domain purified from E. coli; assay type: biochemical
# Sequence of mutant PDE4B2^T407A catalytic domain (Q07343 324-659 T579A): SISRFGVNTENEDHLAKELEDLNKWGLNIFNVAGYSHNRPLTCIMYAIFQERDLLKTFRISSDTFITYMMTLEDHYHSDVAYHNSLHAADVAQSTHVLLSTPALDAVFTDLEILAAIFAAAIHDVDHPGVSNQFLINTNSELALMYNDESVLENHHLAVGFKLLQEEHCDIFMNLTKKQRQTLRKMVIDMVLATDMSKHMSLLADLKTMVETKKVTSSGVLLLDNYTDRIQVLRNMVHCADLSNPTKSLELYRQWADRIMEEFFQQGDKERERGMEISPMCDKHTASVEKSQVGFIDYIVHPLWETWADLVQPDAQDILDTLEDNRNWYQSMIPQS
# human PDE8A = human PDE8A (Homo sapiens, UniProt O60658); test: In vitro PDE assay; assay type: biochemical
# Summary of the method: as §1
# rat PDE4A5 = rat PDE4A5 (Rattus norvegicus, UniProt P54748); test: Yeast-based HTS; assay type: cell-based; settings: duplicate plates, OD600 after 48 h
# Sequence of rat PDE4A5 (P54748 whole entry): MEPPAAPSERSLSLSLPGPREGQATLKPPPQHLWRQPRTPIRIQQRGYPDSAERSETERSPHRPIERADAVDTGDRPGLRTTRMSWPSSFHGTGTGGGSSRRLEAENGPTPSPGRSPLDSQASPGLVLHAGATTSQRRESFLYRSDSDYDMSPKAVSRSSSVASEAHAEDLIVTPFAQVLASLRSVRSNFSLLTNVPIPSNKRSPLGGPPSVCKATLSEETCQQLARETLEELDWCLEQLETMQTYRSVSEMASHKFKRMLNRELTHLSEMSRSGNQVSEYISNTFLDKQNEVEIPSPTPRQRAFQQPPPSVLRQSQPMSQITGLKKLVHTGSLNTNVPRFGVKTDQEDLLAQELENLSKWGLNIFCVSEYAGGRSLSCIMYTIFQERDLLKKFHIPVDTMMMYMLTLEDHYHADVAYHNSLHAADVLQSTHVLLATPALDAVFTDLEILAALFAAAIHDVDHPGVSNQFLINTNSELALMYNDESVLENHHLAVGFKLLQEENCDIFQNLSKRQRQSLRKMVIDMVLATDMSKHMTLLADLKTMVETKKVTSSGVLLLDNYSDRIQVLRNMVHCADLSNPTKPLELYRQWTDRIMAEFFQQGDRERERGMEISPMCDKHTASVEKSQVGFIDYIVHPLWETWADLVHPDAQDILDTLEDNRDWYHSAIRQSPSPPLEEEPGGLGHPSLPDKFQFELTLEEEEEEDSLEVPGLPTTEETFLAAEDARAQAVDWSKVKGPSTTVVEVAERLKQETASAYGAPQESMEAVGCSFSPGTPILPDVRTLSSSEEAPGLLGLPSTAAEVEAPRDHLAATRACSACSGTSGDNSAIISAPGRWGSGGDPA
# Summary of the method: (§2)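 S. pombe gpa2Δ strains carrying the PKA-repressed fbp1-ura4+ reporter, with the PDE replacing endogenous Cgs2, grown in 5FOA medium. Compounds from 5 mg/mL stocks were pinned in. OD600 read after 48 h at 30°C. Run on duplicate plates; composite Z = replicate Z-score vector scaled by cosine correlation with the diagonal. Controls: 0.2% DMSO (negative), 5 mM cAMP (positive).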
# human PDE9A2 = human PDE9A2 (Homo sapiens, UniProt O76083); test: In vitro PDE assay; assay type: biochemical
# Summary of the method: as §1
# [4] = system: S. pombe strain that expresses Git2 adenylyl cyclase and human PDE4B2; test: Stationary phase viability of yeast; assay type: cell-based; settings: 10μM BC54, three days in stationary phase
# Summary of the method: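 S. pombe CHP1346 (git2+ cgs2-2) transformants expressing PDE4B2 or no PDE, plus CHP1207 (git2Δ cgs2-2) with PDE4B2. Grown to stationary phase for three days in EMM-leucine ± 10μM test compound. Diluted 100-fold in YES, then four 10-fold serial dilutions. Spotted onto YES, grown at 30°C and photographed.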
# Human PDE4D2 = Human PDE4D2 (Homo sapiens, UniProt Q08499); test: In vitro PDE assay; assay type: biochemical
# Sequence of Human PDE4D2 (Q08499 388-713): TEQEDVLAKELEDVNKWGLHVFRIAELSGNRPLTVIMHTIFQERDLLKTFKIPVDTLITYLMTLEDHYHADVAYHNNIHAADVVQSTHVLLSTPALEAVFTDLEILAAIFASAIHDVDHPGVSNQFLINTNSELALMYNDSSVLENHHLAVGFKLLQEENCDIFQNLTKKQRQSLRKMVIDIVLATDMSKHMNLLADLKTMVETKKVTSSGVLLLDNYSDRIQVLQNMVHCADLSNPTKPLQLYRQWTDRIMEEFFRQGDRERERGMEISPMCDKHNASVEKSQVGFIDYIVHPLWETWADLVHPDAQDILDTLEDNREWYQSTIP
# Summary of the method: (§3)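 Radiolabelled cAMP hydrolysis with cAMP substrate at 40nM. Reactions stopped in linear phase with 0.2 M ZnSO4, hydrolysis limited to ~50% conversion. 5′-AMP precipitated with 0.25 N Ba(OH)2 and pelleted by centrifugation for 15 min. Supernatant radioactivity counted by scintillation.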
# human PDE7A1 = human PDE7A1 (Homo sapiens, UniProt Q13946); test: Yeast-based HTS; assay type: cell-based; settings: duplicate plates, OD600 after 48 h
# Sequence of human PDE7A1 (Q13946 whole entry): as the sequence (Q13946 whole entry) above
# Summary of the method: as §2
# human PDE1C = human PDE1C (Homo sapiens, UniProt Q14123); test: In vitro PDE assay; assay type: biochemical
# Sequence of human PDE1C (Q14123 whole entry): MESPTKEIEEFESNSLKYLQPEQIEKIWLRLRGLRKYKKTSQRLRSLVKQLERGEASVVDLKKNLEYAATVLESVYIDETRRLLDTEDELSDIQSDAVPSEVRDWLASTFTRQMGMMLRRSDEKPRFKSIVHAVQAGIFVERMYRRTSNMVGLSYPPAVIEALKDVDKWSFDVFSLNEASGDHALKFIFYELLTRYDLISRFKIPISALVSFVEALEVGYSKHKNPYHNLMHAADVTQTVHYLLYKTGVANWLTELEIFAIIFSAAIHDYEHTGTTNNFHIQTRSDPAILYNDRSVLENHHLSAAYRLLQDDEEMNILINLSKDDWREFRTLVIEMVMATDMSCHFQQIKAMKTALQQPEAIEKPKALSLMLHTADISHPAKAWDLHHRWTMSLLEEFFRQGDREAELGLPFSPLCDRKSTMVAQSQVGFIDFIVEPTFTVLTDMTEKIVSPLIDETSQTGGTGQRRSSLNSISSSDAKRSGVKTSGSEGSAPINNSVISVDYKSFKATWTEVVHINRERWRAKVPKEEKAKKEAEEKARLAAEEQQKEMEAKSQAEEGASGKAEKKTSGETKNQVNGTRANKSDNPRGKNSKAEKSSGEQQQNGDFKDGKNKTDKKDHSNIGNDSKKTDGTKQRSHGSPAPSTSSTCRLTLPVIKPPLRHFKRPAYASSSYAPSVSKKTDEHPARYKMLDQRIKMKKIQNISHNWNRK
# Summary of the method: as §1
# PDE11A = settings: very weak hit; cited from earlier work
# PDE8A = settings: not a hit; cited from earlier work
# human PDE10A1 = human PDE10A1 (Homo sapiens, UniProt Q9Y233); test: In vitro PDE assay; assay type: biochemical
# Summary of the method: as §1
# human PDE11A4 = human PDE11A4 (Homo sapiens, UniProt Q9HCR9); test: In vitro PDE assay; assay type: biochemical
# Sequence of human PDE11A4 (Q9HCR9 whole entry): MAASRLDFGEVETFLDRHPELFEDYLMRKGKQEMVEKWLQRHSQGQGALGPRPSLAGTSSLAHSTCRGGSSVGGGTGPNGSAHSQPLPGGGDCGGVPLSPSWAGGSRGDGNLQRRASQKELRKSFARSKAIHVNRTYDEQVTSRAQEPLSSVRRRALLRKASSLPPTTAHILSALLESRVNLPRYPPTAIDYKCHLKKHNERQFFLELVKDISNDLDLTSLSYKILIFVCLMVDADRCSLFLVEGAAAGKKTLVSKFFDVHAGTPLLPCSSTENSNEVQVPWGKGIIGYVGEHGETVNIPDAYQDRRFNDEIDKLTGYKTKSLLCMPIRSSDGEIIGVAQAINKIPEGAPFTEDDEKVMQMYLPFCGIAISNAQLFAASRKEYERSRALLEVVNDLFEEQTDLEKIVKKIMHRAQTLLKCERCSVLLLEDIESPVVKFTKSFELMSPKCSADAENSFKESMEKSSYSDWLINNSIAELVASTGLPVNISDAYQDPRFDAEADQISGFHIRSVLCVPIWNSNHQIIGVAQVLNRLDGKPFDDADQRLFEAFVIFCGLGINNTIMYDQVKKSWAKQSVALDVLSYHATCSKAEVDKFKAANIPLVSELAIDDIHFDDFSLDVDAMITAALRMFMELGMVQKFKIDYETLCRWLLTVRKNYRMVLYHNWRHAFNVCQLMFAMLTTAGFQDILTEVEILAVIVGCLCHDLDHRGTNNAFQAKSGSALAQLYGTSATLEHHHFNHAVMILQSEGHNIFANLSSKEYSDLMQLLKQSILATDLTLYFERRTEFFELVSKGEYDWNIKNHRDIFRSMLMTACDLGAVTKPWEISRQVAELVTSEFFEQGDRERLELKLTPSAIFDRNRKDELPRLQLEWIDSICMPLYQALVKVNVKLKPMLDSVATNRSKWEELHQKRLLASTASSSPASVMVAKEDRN
# Summary of the method: as §1
# human PDE3B = human PDE3B (Homo sapiens, UniProt Q13370); test: In vitro PDE assay; assay type: biochemical
# Summary of the method: as §1
# Human PDE4A10 = Human PDE4A10 (Homo sapiens, UniProt P27815); test: In vitro PDE assay; assay type: biochemical
# Sequence of Human PDE4A10 (P27815 351-683): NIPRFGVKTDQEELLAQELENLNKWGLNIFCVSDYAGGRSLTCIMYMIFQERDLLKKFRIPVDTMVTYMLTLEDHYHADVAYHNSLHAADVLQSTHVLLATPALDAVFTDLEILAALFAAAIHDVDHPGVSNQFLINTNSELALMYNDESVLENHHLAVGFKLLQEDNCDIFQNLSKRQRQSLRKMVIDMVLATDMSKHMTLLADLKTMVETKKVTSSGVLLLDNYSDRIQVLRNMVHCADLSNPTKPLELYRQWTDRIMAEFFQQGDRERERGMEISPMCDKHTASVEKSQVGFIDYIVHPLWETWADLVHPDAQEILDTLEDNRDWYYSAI
# Summary of the method: as §3
# human PDE5A1 = human PDE5A1 (Homo sapiens, UniProt O76074); test: In vitro PDE assay; assay type: biochemical
# Summary of the method: as §1
# Human PDE4B2 = Human PDE4B2 (Homo sapiens, UniProt Q07343); test: In vitro PDE assay; assay type: biochemical
# Sequence of Human PDE4B2 (Q07343 324-659): as the sequence (Q07343 324-659 T579A) above, with A256T counted along it
# murine PDE4A1 = murine PDE4A1 (Mus musculus, UniProt O89084); test: Yeast-based HTS; assay type: cell-based; settings: duplicate plates, OD600 after 48 h
# Sequence of murine PDE4A1 (O89084 1-610 isoform O89084-2): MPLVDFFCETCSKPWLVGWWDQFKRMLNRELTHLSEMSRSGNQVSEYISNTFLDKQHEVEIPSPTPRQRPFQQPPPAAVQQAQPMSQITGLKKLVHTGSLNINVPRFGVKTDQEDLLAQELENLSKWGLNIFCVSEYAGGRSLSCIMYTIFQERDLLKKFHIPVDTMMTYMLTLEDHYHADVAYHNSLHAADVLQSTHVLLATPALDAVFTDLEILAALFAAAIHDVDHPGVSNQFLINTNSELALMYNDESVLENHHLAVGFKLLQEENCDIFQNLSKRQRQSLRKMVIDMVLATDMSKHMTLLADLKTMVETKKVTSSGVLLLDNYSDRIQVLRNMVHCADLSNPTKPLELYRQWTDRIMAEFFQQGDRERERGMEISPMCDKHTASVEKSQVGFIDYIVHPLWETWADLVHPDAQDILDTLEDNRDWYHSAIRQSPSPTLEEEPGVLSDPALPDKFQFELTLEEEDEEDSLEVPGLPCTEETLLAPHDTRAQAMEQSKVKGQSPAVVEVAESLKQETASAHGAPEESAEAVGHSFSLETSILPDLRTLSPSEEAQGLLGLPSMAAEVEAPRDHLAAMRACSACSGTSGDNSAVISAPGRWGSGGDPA
# Summary of the method: as §2
# [5] = system: yeast strains that express human PDE4A1, PDE4B2, PDE4D3, PDE7A1 or PDE7B1; test: 5FOA growth assay, dose response; assay type: cell-based; settings: dose response 0.05 μM to 50 μM
# murine PDE4B3 = murine PDE4B3 (Mus musculus, UniProt Q8VBU5); test: Yeast-based HTS; assay type: cell-based; settings: duplicate plates, OD600 after 48 h
# Summary of the method: as §2
# [6] = system: TNFα production by LPS-stimulated macrophage (U937 cells); test: TNFα assay; assay type: cell-based; settings: 20μM
# [7] = system: IL-2 production by PMA-PHA stimulated Jurkat T cells; test: IL-2 assay; assay type: cell-based; settings: 20μM
# PDE7A = settings: cited from earlier work
# PDE7B [8] = settings: cited from earlier work
compound,measurement,setting,value
"CCOC(=O)c1cc2c(=O)n3ccccc3nc2n(C2CCCCC2)/c1=N\C(C)=O [BC54, ethyl (2Z)-2-(acetylimino)-1-cyclohexyl-5-oxo-1,5-dihydro-2H-dipyrido[1,2-a:2′,3′-d] pyrimidine-3-carboxylate]",selectivity for PDE4 and PDE7 relative to PDE2A and PDE11A,[1],greater than 20 fold
same,CLL apoptosis,CLL cells; Patient 1,87.3±0.76
same,CLL apoptosis,CLL cells; Patient 2,58.8±3.12
same,CLL apoptosis,CLL cells; Patient 3,39.8±1.79
same,IC50,rat PDE2A,~3000 nM
same,IC50,human PDE7A,140 nM
same,IC50,PDE7B [2],140 nM
same,IC50,[3],124 ± 8.8 nM
same,IC50,human PDE8A,> 10000 nM
same,Composite Z score,rat PDE4A5,> 40
same,IC50,human PDE9A2,> 10000 nM
same,reduction of stationary phase viability,[4],approximately ten-fold
same,IC50,Human PDE4D2,50 to 110 nM
same,Composite Z score,human PDE7A1,> 40
same,IC50,human PDE1C,> 10000 nM
same,Composite Z score,PDE11A,7.74
same,Composite Z score,PDE8A,−2.35
same,IC50,human PDE10A1,> 10000 nM
same,IC50,human PDE11A4,~3000 nM
same,IC50,human PDE3B,> 10000 nM
same,IC50,Human PDE4A10,50 to 110 nM
same,IC50,human PDE5A1,> 10000 nM
same,IC50,Human PDE4B2,50 to 110 nM
same,Composite Z score,murine PDE4A1,> 40
same,potency in 5FOA growth assay,[5],significant potency at sub-micromolar concentrations
same,Composite Z score,murine PDE4B3,> 40
same,TNFα production,[6],significantly reduces
same,IL-2 production,[7],significantly reduces
"Cc1ccc([N+](=O)[O-])cc1S(=O)(=O)N(C)C [BRL50481, 3-(N,N-dimethylsulfonamido)-4-methyl-nitrobenzene]",CLL apoptosis,CLL cells; Patient 1,52.5±0.78
same,CLL apoptosis,CLL cells; Patient 2,26.3±1.02
same,CLL apoptosis,CLL cells; Patient 3,5.1±0.72
same,IC50,PDE7A,150 nM
same,IC50,PDE7B [8],12100 nM
COc1ccc(C2CNC(=O)C2)cc1OC1CCCC1 (stereo not drawn) [rolipram],CLL apoptosis,CLL cells; Patient 1,76.7±0.76
same,CLL apoptosis,CLL cells; Patient 2,35.6±0.7
same,CLL apoptosis,CLL cells; Patient 3,20.3±2.18

# Reference: article PMC5651194 (Cellular signalling, 2017)
